Screening results: PubChem, several laboratories
Shown are actives, neighbours in structure and some others; about 3.9% of the full set was active somewhere.
HCV NS3 hel inh: inhibitors of Hepatitis C virus NS3 helicase | 290,000 compounds, 0.56% hits | inhibition, % at 10.9 µM | AID 1800 | NS3 helicase DNA unwinding, Cy5 molecular beacon fluorescence;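 active means inhibition above the mean of all tested compounds plus 3 SD, set per campaign, cut at about 35% in these data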
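Assay system: hepatitis C virus NS3 helicase domain fragment enzyme. Also added: annealed dual-labelled DNA beacon duplex, ATP-started. Timing: 1 h reaction at 25 °C, ATP-initiated. Technique: Cy5 fluorescence at 0 and 60 min, beacon hairpin quenching. Evaluation: % inhibition of unwinding. Replication: one well per compound.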
core dimer inh: HCV core protein dimerization inhibition | TR-FRET GST/Flag-core106 dimerization, 1536-well | inhibition, % at 5 µM | 300,000 compounds, 0.33% hits;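 active means inhibition above the mean of all tested compounds plus 3 SD, set per screening campaign, cut at about 45% in these data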
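Material: GST/Flag-tagged HCV core106 proteins. Incubation: 4 h, 22.5 °C incubation. Read-out basis: inhibition (%) from 671 over 617 nm ratio. Measured by: TR-FRET, excitation 340 nm, emission 617 and 671 nm.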
FID counter: displaces DNA intercalator in HCV helicase counter-screen; DNA fluorescent intercalator displacement, fluorescence; inhibition, % at 7.9 µM; 290,000 compounds, 0.17% hits; AID 1845; in the data active means inhibition above about 37%;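 further: higher means more ethidium bromide displaced from hairpin DNA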
HSF1 inh: HSF1 inhibition. NIH3T3-HGL HSE-luciferase, MG132-induced, luminescence 8 h; stronger effect = lower value. activity change, negative = inhibition, % at 7.5 µM (by protocol). 300,000 compounds, 0.77% hits. AID 2098;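 active means more than half of replicate wells show activity change below -50%, luminescence cut by over half; inconclusive means some wells, but at most half, below -50%; inactive means no replicate well below -50%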;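 further: luciferase reports HSF-1 transcriptional activity via heat shock element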
HSP90 inh: HSP90 refolding inhibition in rabbit reticulocyte lysate; inhibition, % at 5.6 µM; 290,000 compounds, 0.91% hits; luciferase refolding luminescence, 3 h; AID 1789;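 active means inhibition above the screen-wide mean plus 3 SD, computed separately per campaign, cut at about 16% in these data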;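 further: inhibitors lower the luminescence because luciferase stays unfolded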
HSF-1 act: increases HSF-1 driven luciferase reporter signal; 300,000 compounds, 1.7% hits; activation, % at 9 µM; NIH3T3-HGL HSF-1 luciferase reporter, MG132, 8 h; 100% = twice DMSO control signal;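 active means mean replicate activation of at least 50% with a set share of replicates each reaching 50%; inconclusive means only one of those two conditions met; inactive means mean below 50% and too few replicates reaching it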
Each line names hits and unclear results; the compound was inactive in the other large screens.

CCOC(=O)C1=C(C)N(CCCC(=O)O)C(=O)NC1c1ccc(Cl)cc1 (centres undefined)	none
Cc1nc2cc(NC(=O)Nc3cccc([N+](=O)[O-])c3)ccc2n1C	HSF-1 act 53.8
CC1CCCC(C)N1C(=O)c1ccc(S(=O)(=O)NCc2ccco2)cc1 (centres undefined)	none
Fc1cccc(C2NN=C(c3ccccc3)S2)c1 (centres undefined)	HSF-1 act 60.6
Cc1cc(C)cc(OCC(=O)N/N=C/c2ccco2)c1	none
CCOC(=O)c1oc2cc(O)ccc2c(=O)c1-c1ccccc1OC	none
CCOc1ccc(-n2c(=S)sc3c(=O)[nH]c(SCC(=O)NC(C)CC)nc32)cc1 (centres undefined)	HSF-1 act 72
CCc1ccccc1NC(=O)C1CCCC1	none (no result: HCV NS3 hel inh, FID counter, HSP90 inh)
CCOC(=O)c1ccc(NC(=O)Oc2ccccc2)cc1	HSF1 inh -51
CCCn1c(C(C)Nc2nc(C)cs2)nc2cc(Cl)c(Cl)cc21 (centres undefined)	none
Cc1ccc(C(=O)N/C(=C\c2ccc(Br)cc2)c2nc(=S)[nH][nH]2)cc1	HSF1 inh -69
COc1ccc(/C=C(/NC(=O)c2ccccc2)c2nc3ccccc3[nH]2)cc1OC	none
Cc1cc(C)n2nc3nc(N4CCCC4)nc(-c4ccccc4)c3c2n1	core dimer inh 47.8
Nc1ccc2nc(-c3ccccn3)[nH]c2c1	HSF1 inh -57
CC(=O)c1c(C)[nH]c(C(=O)NCCc2ccc(Cl)cc2)c1C	none
O=C(/C=C/c1ccc(O)c(O)c1)NC(=O)c1ccccc1O	none
Nc1ccc(-c2nc3ccccc3o2)cc1	HSP90 inh 17
CCC(C)(C)n1nnnc1C(c1ccc2ncccc2c1)N1CCCC(C)C1 (centres undefined)	none
CC(C)C[C@@H]1NC(=O)N(CCCn2ccnc2)C1=O	none
Cc1nc2ccc(S(=O)(=O)NC(C(=O)NCc3cccs3)C(C)C)cc2s1 (centres undefined)	HSF1 inh -81
OCC[C@H]1C[C@@H](O)[C@H](O)[C@@]2(CCc3ccccc3CO2)O1	none (no result: HCV NS3 hel inh, FID counter, HSF1 inh, HSP90 inh, HSF-1 act)
Cc1[nH]c(=O)[nH]c(=O)c1S(=O)(=O)Nc1ccc(Br)cc1F	none (no result: core dimer inh)
S=c1[nH]cc(Cc2ccccc2)s1	HSF-1 act 60
Cc1nn(CCO)c2ncc(C(=O)c3cc(F)ccc3O)cc12	none
CC(C)CNS(=O)(=O)c1ccc(CCC(=O)NCc2cccnc2)cc1	none
N/C(=N\OC(=O)c1cccc(Br)c1)c1ccccc1	none
Cc1ccc(N2CC(C(=O)Nc3nc4ccc(S(C)(=O)=O)cc4s3)CC2=O)cc1 (centres undefined)	HSF1 inh -80.0
Fc1cccc2sc(Nc3nnc(-c4ccccc4)o3)nc12	HSF-1 act 73
Oc1cccnc1Sc1cccc(C(F)(F)F)c1	HSF-1 act 86 (no result: HCV NS3 hel inh, FID counter, HSP90 inh)
COc1cccc(CSc2nc3ccccc3[nH]2)c1	HSF-1 act 111.9
Cc1ccc(C)c(NC(=O)c2cc(-c3cc(C)ccc3O)n[nH]2)c1	HSF-1 act 91.8
O=C(Nc1nc2ccccc2[nH]1)c1cccs1	HSF-1 act 55
COc1cc(/C=N/Nc2nc(C)nc3c2cnn3-c2ccccc2)ccc1O	none (no result: core dimer inh, HSF1 inh, HSF-1 act)
Cc1csc(-c2cnn(-c3ccccc3)c2NC(=O)c2cccc(C(F)(F)F)c2)n1	HSF-1 act 80.8
COc1ccc(NC(=O)C2CC(=O)N/C(=N/N=C/c3ccco3)S2)cc1 (centres undefined)	none
Cc1oc(-c2cc3c(cc2Cl)OCO3)nc1CN1CCCC1c1ccc(F)cc1 (centres undefined)	HSF1 inh -52
COC(=O)c1ccc2c(c1O)C(=O)c1ccccc1C2=O	HSF-1 act 100
CC12CC(c3ccccc3O1)C(C(=O)NCc1ccccc1)C(=O)N2 (centres undefined)	HSF1 inh -70.8
CN1CCN(C(c2ccc(C(F)(F)F)cc2)c2cc(Cl)c3cccnc3c2O)CC1 (centres undefined)	none
Cc1ccc(C(=O)Nc2ccc(CC(=O)O)cc2)o1	none
COCc1cc(C)n(CC(=O)OC)c(=O)c1C#N	none
CC1CCc2c(sc(NC(=O)c3nc4ncccn4n3)c2C#N)C1 (centres undefined)	none
COc1cc(SC#N)ccc1N=Cc1c(C)[nH]n(-c2cccc3ccccc23)c1=O	HSP90 inh 16
NNc1nc2c(-c3ccc(Cl)cc3)nnn2c2ccccc12	HSF-1 act 73
Cc1cccc(-c2cccc(NC(=O)C3CCCN(C(=O)c4ocnc4C)C3)c2)c1 (centres undefined)	none
COc1ccc2c(c1)CCc1c(C(=O)NCC(C)C)noc1-2	HSF-1 act 58
Cc1ccc(NC(=O)c2cc(-c3ccco3)on2)cc1C	HSF-1 act 55
CC(=O)c1cccc(S(=O)(=O)NC2CC2)c1	none
COc1cccc(C(O)C2OC(=O)c3ccccc32)c1OC (centres undefined)	none (no result: HCV NS3 hel inh, FID counter, HSP90 inh)
COc1cc(/C=C2\CCC/C(=C\c3ccc(O)c(OC)c3)C2=O)ccc1O	HSF-1 act 113.7
CCn1nnc(NC(=O)c2cccnc2Cl)n1	none
Cc1cccc(N2C(=O)CC(N3CCC(c4nc5ccccc5[nH]4)CC3)C2=O)c1 (centres undefined)	none
Cc1cccc(C(=O)Nc2ccc(C(=O)N/N=C/c3ccco3)cc2)c1	none (no result: HCV NS3 hel inh, FID counter, HSP90 inh)
C=CCOc1ccn(C)c(=O)n1	HSF1 inh -55
Clc1ccc2c(NCc3ccccc3)ccnc2c1	none
CCCc1ccc2oc(C(=O)NCCN3CCCC(O)C3)c(C)c2c1 (centres undefined)	HSF-1 act 62.0 (no result: core dimer inh)
COc1ccc(CCNc2oc(-c3ccccc3OC)nc2C#N)cc1	HSF-1 act 95
Cc1cc(C(=O)Nc2ccc(Cl)cc2)c(C)n1Cc1cccs1	HSP90 inh 16.4
Cc1cc(O)c(-c2cc(C(=O)Nc3cccnc3)[nH]n2)cc1C	HSF-1 act 63.6
COc1cccc(-c2nc(-c3ccccc3)no2)c1	none
CC1CCC/C(=N\NC(=O)c2ccncc2)C1 (centres undefined)	none
Cc1ccc(NC(=S)N(CCCN2CCC(C)CC2)Cc2ccco2)cc1C	none
CCn1cc(Cl)c(C(=O)Nc2ccc(OC)c(OC)c2)n1	none
